# Shown are actives, neighbours in structure and some others; about 4.5% of the full set was active somewhere.
# GPR7 antagonist – blocks human GPR7 receptor signaling. P48145. GPR7-expressing cells, fluorescence antagonist assay. inhibition, % at 4.4 µM. actives 1.1% (n = 290,000). AID 1861; in the data active = inhibition above about 16%, passing the limit was not always enough;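 note: cells stimulated with the agonist NPW; 0% = agonist with vehicle and 100% = vehicle without agonist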
# Target sequence (P48145 whole entry, looked up): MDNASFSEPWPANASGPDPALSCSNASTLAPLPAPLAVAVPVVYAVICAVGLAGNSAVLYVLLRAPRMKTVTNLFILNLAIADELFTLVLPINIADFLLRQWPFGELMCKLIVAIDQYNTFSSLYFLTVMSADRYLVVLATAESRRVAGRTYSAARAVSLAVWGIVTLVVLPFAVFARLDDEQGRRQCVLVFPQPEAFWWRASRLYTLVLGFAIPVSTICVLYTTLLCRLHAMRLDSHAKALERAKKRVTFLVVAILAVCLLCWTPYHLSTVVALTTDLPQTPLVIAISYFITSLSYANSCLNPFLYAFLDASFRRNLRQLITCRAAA
# TAAR1 antag – human TAAR1 antagonism. Q96RJ0. CHO RD-HGA16 TAAR1, Fluo-8 calcium fluorescence, antagonist. inhibition, % at 3 µM. actives 1.5% (n = 360,000). AID 624466;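 active = inhibition above a per-plate cutoff, the mean inhibition of test compounds on that plate plus 3 SD, cut at about 49% in these data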;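 note: 0% = DMSO plus EC80 beta-PEA response and 100% = DMSO alone without agonist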
#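 System: RD-HGA16 CHO cells with stable hTAAR1 and Gα16 | Probe or stimulus: EC80 β-phenethylamine stimulus | Dosing: 3 µM, single point | Times: Dye loading 75 min at 37 °C, then 30 min room temperature | Measured by: Fluo-8 calcium-sensitive fluorescence | Read-out basis: % inhibition of agonist calcium response | Replicates: n of 1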
# OX1R antag-1 – antagonists of human orexin 1 receptor (OX1R) | inhibition, % at 6.6 µM | O43613 | AID 485270 | actives 1.8% (n = 330,000) | OX1R-expressing cells, FRET antagonist read-out; in the data active = inhibition mostly above about 38%, no sharp cut-off; inactive = mostly below about 40%;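 note: 0% = agonist challenge alone and 100% = reference antagonist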
# CHO parental Ca – signal in parental CHO cells, OX1R antagonist counter-screen | parental CHO-K1, ATP-induced calcium, Fluo-8 fluorescence | actives 0.63% (n = 330,000) | inhibition, % at 5.6 µM;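 active = inhibition above that plate's mean sample inhibition plus 3 SD, cut at about 26% in these data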;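 note: 0% = ATP-challenged DMSO wells and 100% = DMSO wells without ATP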
#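 Assay system – parental CHO cells · Reagent – ATP stimulus · Detection – intracellular calcium via Fluo-8 no-wash fluorescent dye · Evaluation – percent inhibition of ATP-evoked calcium rise, normalized to controls · Controls – ATP wells versus no-ATP DMSO wells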
# OX1R antag-2 – human HCRTR1 antagonism; O43613; CHO/OX1R cells, Fluo-8 calcium fluorescence, orexin A; inhibition, % at 5 µM; actives 0.43% (n = 330,000); AID 434989;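 active = inhibition above its plate's threshold, mean inhibition of all tested compounds on the plate plus 3 SD, cut at about 37% in these data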;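 note: 0% = orexin A challenge wells and 100% = SB-334867-A antagonist wells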
# TAAR1 ag – agonists of human TAAR1 | activation, % at 3 µM | CHO RD-HGA16 TAAR1, Fluo-8 calcium fluorescence; vehicle wells 0%, saturating PEA agonist 100% | actives 0.99% (n = 360,000);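 active = activation above the mean activation of all test compounds in the run plus 3 SD, cut at about 38% in these data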
#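 Signal – calcium-sensitive Fluo-8 signal, excitation 470-495, emission 515-575 nm · System – RD-HGA16 (CHO) cells co-expressing Gα16 and hTAAR1 · Incubation – 17-24 h seeding, 75 min 37 °C dye, 30 min RT · Compound dosing – 3 µM single concentration · Repeats – no replicates (n 1)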
# OX1R Fluo8 conf – confirmation of human orexin 1 receptor antagonists | CHO/OX1R cells, orexin A calcium Fluo-8 fluorescence | actives 38% (n = 1,100) | AID 492963 | inhibition, % at 5 µM | shares compounds with OX1R antag-2; in the data active = inhibition above about 29%;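 note: 0% = agonist challenge alone and 100% = reference antagonist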
# CHO Ca counter – signal in parental CHO cells, OX1R antagonist counter-screen; shares compounds with OX1R antag-2; parental CHO-K1, ATP-induced calcium, Fluo-8 fluorescence; inhibition, % at 5.6 µM; actives 9.3% (n = 1,100); AID 492965;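 active = inhibition above a per-plate limit, the mean inhibition of that plate's test compounds plus 3 SD, cut at about 25% in these data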;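 note: 0% = ATP challenge with DMSO and 100% = DMSO without ATP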
# * hit, by the source's call; . = no result shown.
SMILES,GPR7 antagonist,TAAR1 antag,OX1R antag-1,CHO parental Ca,OX1R antag-2,TAAR1 ag,OX1R Fluo8 conf,CHO Ca counter
Cc1ccccc1S(=O)(=O)N(C)C[C@@H]1OCc2cnnn2CCCC(=O)N([C@@H](C)CO)C[C@H]1C,.,0,.,.,.,3,.,.
O=C(CCN1C(=O)/C(=C/c2ccccc2)SC1=S)NNC(=O)c1cccnc1,-2,60*,45,16,46*,11,47*,69*
O=C(COc1cc(F)ccc1[N+](=O)[O-])Nc1cc(S(=O)(=O)N2CCCC2)ccc1Cl,.,13,.,.,.,8,.,.
OCCN1CCN(c2ncnc3c2ncn3[C@H]2CN(Cc3ccc4c(c3)OCO4)C[C@@H](CO)O2)CC1,.,-1,.,.,.,0,.,.
CC(=O)Nc1ccc(/C(C)=N/Nc2nc(Nc3cccc4ccccc34)nc(N3CCOCC3)n2)cc1,17,52*,24,11,40*,50*,1,-6
CCN(CC)S(=O)(=O)c1cccc(C(=O)/C=C2/N(C)c3ccccc3C2(C)C)c1,-6,59*,27,13,27,1,0,8
CC(C)(C)S(=O)(=O)N1Cc2cc(CO)ccc2[C@@H]1CCO,.,-10,.,.,.,3,.,.
Cc1nc2ccc(NS(=O)(=O)c3ccc(F)cc3F)cc2s1,.,6,6,-18,9,4,.,.
COC(=O)c1cc2c(c3c4cc(OC)ccc4n(S(=O)(=O)c4ccc(F)cc4)c13)C(=O)N(C)C2,.,-8,.,.,.,-3,.,.
O=c1[nH]nc(-c2ccc(NCCCO)c([N+](=O)[O-])c2)c2ccccc12,3,-3,27,1,-16,2,.,.
N#Cc1ccccc1C[C@H](N)C(=O)NC[C@H]1O[C@@H](n2cnc3c(N)ncnc32)[C@H](O)[C@@H]1O,.,-13,.,.,.,3,.,.
C(=C\c1ccccc1)/CN1CCN(c2ncnc3c2oc2ccccc23)CC1,-10,19,29,16,48*,7,21,57*
O=C(CCNC(=O)C1CCN(S(=O)(=O)c2ccccc2)CC1)Nc1ccccc1,1,-12,13,-9,-15,10,.,.
Cc1ccc(NC(=O)COC(=O)c2cccc(C)c2[N+](=O)[O-])cc1S(=O)(=O)N1CCCCC1,.,32,4,21,44*,6,14,9
CC(C)(C)c1cc(C(=O)CCN2CCOCC2)cc(C(C)(C)C)c1O,29,18,2,22,37,4,-3,-19
COc1ccc(/C=c2\sc3nc(-c4ccccc4OC)nn3c2=O)c(OC)c1,-11,5,16,-2,43*,13,90*,18
O=S(=O)(Nc1cccnc1Cl)c1ccc2c(c1)OCCO2,-11,10,12,-3,-2,1,.,.
O=C(NCCc1ccccc1F)C1CCCN1S(=O)(=O)c1ccccc1 (configuration not stated),-1,-8,14,-13,-5,12,.,.
CN1OC[C@@H]2CN3C(=NCCc4ccccc4)Sc4ccccc4[C@@H]3C[C@@H]21,.,-16,.,.,.,23,.,.
COc1cc(/C=C/C(O)=C/C(=O)/C=C/c2ccc(O)cc2)ccc1O,.,81*,4,25,48,45*,18,18
CCCCOc1ccc(S(=O)(=O)N2CCCCCC2)cc1,7,-6,-1,5,42,2,-14,13
CC(C)[C@H](NC(=O)C1CCCC1)C(=O)N1CCC[C@H]1C(=O)NCc1ccccc1,.,-15,.,.,.,0,.,.
CN(Cc1cnc2nc(N)nc(N)c2n1)c1ccc(C(=O)NC(CCC(=O)O)C(=O)O)cc1 (configuration not stated),.,-22,.,.,.,10,.,.
O=C(CC1S/C(=N/N=C/c2c[nH]c3ccc(OCc4ccccc4)cc23)NC1=O)Nc1ccccc1 (configuration not stated),-16,-1,-2,7,-10,6,.,.

# Screening results: PubChem BioAssay, The Scripps Research Institute Molecular Screening Center
